ChEMBL document CHEMBL1944502, “Efficient synthesis and anti-enteroviral activity of 9-arylpurines” (Eur J Med Chem, 2012)

Key:
[1] = Antiviral activity against Coxsackievirus B3 Nancy infected in african green monkey Vero cells assessed as inhibition of virus-induced cell death after 3 days by spectrophotometry based MTS/PMS assay; assay type: functional, Coxsackievirus B3 (strain Nancy); details: Enterovirus B, 72 h
Procedure, shortened: (§1)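 Infected cells in 96-well plates received serial compound dilutions plus 100 CCID50 of virus. They were incubated 3 days, until full CPE appeared in untreated virus controls, at 37 °C (35 °C for rhinovirus 14). Viability was read by MTS/PMS at OD 498 nm and converted to % of controls. EC50 was obtained by linear interpolation. Runs were at least triplicate, with microscopic confirmation.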

[2] = Cytotoxicity against African green monkey Vero cells after 3 days by spectrophotometry based MTS/PMS assay; assay type: cell-based; details: chlorocebus sabaeus
Procedure, shortened: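 Uninfected Vero cultures were handled as in the antiviral set-up: serial compound dilutions for 3 days. Overall metabolism was read by MTS/PMS, and raw values were converted to % of controls. CC50 (50% inhibition of cell metabolism) was obtained by linear interpolation. Each experiment was repeated at least three times.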

[3] = test system: Vero; test: Cytotoxicity against Coxsackievirus B3 Nancy infected African green monkey Vero cells assessed as change in cell morphology at EC50 after 3 days by microscopic analysis; assay type: cell-based; details: chlorocebus sabaeus, 72 h
Procedure, shortened: (§2)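 Infected, compound-treated wells were inspected microscopically after the 3-day antiviral incubation. The check looked for virus-induced CPE and for compound-induced alteration of cell morphology, compared with uninfected, untreated control cells.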

[4] = test system: Poliovirus 1; test: Antiviral activity against Poliovirus type 1 Sabin infected in BGM cells assessed as inhibition of virus-induced cell death after 3 days by spectrophotometry based MTS/PMS assay; assay type: functional; details: Enterovirus C, 72 h
[5] = Antiviral activity against Enterovirus 71 BRCR infected in human RD cells assessed as inhibition of virus-induced cell death after 3 days by spectrophotometry based MTS/PMS assay; assay type: functional, Human enterovirus 71 (strain BRCR); details: Enterovirus A, 72 h; procedure, shortened: as §1
[6] = Antiviral activity against Echovirus 11 Gregory infected in BGM cells assessed as inhibition of virus-induced cell death after 3 days by spectrophotometry based MTS/PMS assay; assay type: functional, Echovirus 11 (strain Gregory); details: Enterovirus B, 72 h; procedure, shortened: as §1
[7] = test system: Coxsackievirus B4; test: Antiviral activity against Coxsackievirus B4 E2 Edwards infected in african green monkey Vero cells assessed as inhibition of virus-induced cytopathogenicity after 3 days by spectrophotometry based MTS/PMS assay; assay type: functional, organism-based; details: Enterovirus B, 72 h; procedure, shortened: as §1
[8] = test system: rhinovirus B14; test: Antiviral activity against Human rhinovirus 14 infected in human HeLa cells assessed as inhibition of virus-induced cytopathogenicity after 3 days by spectrophotometry based MTS/PMS assay; assay type: functional, organism-based; details: Rhinovirus B, 72 h; procedure, shortened: as §1
[9] = Antiviral activity against drug-resistant Coxsackievirus B3 Nancy infected in african green monkey Vero cells assessed as inhibition of virus-induced cell death after 3 days by spectrophotometry based MTS/PMS assay; assay type: functional, Coxsackievirus B3 (strain Nancy); details: Enterovirus B, 72 h
[10] = test system: Vero; test: Cytotoxicity against Coxsackievirus B4 E2 Edwards infected african green monkey Vero cells assessed as change in cell morphology at EC50 after 3 days by microscopic analysis; assay type: cell-based; details: chlorocebus sabaeus, 72 h; procedure, shortened: as §2
[11] = Cytotoxicity against Echovirus 11 Gregory infected BGM cells assessed as change in cell morphology at EC50 after 3 days by microscopic analysis; assay type: cell-based; details: chlorocebus aethiops, 72 h; procedure, shortened: as §2

Cc1nc(Cl)c2ncn(-c3cccc(N4CCOC4=O)c3)c2n1
EC50 [1]: 10.6 µM
EC90 [1]: 15.6 µM
CC50 at 72 h [2]: > 200 µM
Activity [3]: Non-toxic

CCN(CC)c1cccc(-n2cnc3c(Cl)ncnc32)c1
EC50 [1]: 15 µM
EC90 [1]: 23 µM
CC50 at 72 h [2]: > 100 µM
Activity [3]: Non-toxic

CCN(CC)c1cccc(-n2cnc3c(Cl)nc(C)nc32)c1
EC50 [1]: 10 µM
EC90 [1]: 15 µM
CC50 at 72 h [2]: > 100 µM
Activity [3]: Non-toxic

CN(C)c1cccc(-n2cnc3c(Cl)ncnc32)c1
EC50 [1]: 3.8 µM
EC90 [1]: 5 µM
CC50 at 72 h [2]: > 100 µM
EC50 [4]: > 100 µM
EC50 [5]: > 100 µM
EC50 [6]: 12.5 µM
EC50 [7]: 6.9 µM
EC50 [8]: > 100 µM
EC50 [9]: > 100 µM
Activity [3]: Non-toxic
Activity [10]: Non-toxic

Cc1nc(Cl)c2ncn(-c3cccc(N(C)C)c3)c2n1
EC50 [1]: 12 µM
EC90 [1]: 28 µM
CC50 at 72 h [2]: > 100 µM
Activity [3]: Non-toxic

CN(C)c1ccc(-n2cnc3c(Cl)ncnc32)cc1
EC50 [1]: 6.3 µM
CC50 at 72 h [2]: > 100 µM
Activity [3]: Non-toxic

Cc1nc(Cl)c2ncn(-c3ccc(N(C)C)cc3)c2n1
EC50 [1]: 11 µM
CC50 at 72 h [2]: > 100 µM
Activity [3]: Non-toxic

CN(C)c1cccc(-n2c(=O)[nH]c3c(Cl)ncnc32)c1
EC50 [1]: 16 µM
EC90 [1]: 26 µM
CC50 at 72 h [2]: > 100 µM
Activity [3]: Non-toxic

Cc1nc(Cl)c2[nH]c(=O)n(-c3cccc(N(C)C)c3)c2n1
EC50 [1]: 10 µM
EC90 [1]: 15 µM
CC50 at 72 h [2]: > 100 µM
Activity [3]: Non-toxic

Cc1nc(Cl)c2c(n1)n(-c1cccc(N(C)C)c1)c(=O)n2C
EC50 [1]: 11.3 µM
EC90 [1]: 18.2 µM
CC50 at 72 h [2]: > 200 µM
Activity [3]: Non-toxic

CCOC(=O)Oc1nc2c(Cl)nc(C)nc2n1-c1cccc(N(C)C)c1
EC50 [1]: 12.6 µM
EC90 [1]: 19.9 µM
CC50 at 72 h [2]: 131 µM
Activity [3]: Non-toxic

Cc1nc(Cl)c2nc(OC(=O)Oc3ccccc3)n(-c3cccc(N(C)C)c3)c2n1
EC50 [1]: 13.6 µM
EC90 [1]: 14.8 µM
CC50 at 72 h [2]: 75.9 µM

CC(=O)Nc1cccc(-n2cnc3c(Cl)ncnc32)c1
EC50 [1]: 18.5 µM
EC90 [1]: 24.2 µM
CC50 at 72 h [2]: > 174 µM
EC50 [4]: > 174 µM
EC50 [5]: > 174 µM
EC50 [6]: 20.8 µM
Activity [11]: Non-toxic
EC50 [7]: 12.1 µM
EC50 [8]: > 100 µM
EC50 [9]: > 50 µM
Activity [10]: Non-toxic

CC(=O)Nc1cccc(-n2cnc3c(Cl)nc(C)nc32)c1
EC50 [1]: 11.8 µM
EC90 [1]: 17.5 µM
CC50 at 72 h [2]: > 200 µM
Activity [3]: Non-toxic

CC(=O)N(C)c1cccc(-n2cnc3c(Cl)ncnc32)c1
EC50 [1]: 7.8 µM
CC50 at 72 h [2]: > 100 µM
Activity [3]: Non-toxic

CC(=O)N(C)c1cccc(-n2cnc3c(Cl)nc(C)nc32)c1
EC50 [1]: 6.1 µM
EC90 [1]: 8.3 µM
CC50 at 72 h [2]: 307 µM
EC50 [4]: > 158 µM
EC50 [5]: > 158 µM
EC50 [6]: 20 µM
Activity [11]: Non-toxic
EC50 [7]: 13 µM
EC50 [8]: > 100 µM
EC50 [9]: > 50 µM
Activity [3]: Non-toxic
Activity [10]: Non-toxic

CCN(C(C)=O)c1cccc(-n2cnc3c(Cl)nc(C)nc32)c1
EC50 [1]: 6.1 µM
EC90 [1]: 10.9 µM
CC50 at 72 h [2]: > 200 µM
Activity [3]: Non-toxic

CC(=O)N(CC1CC1)c1cccc(-n2cnc3c(Cl)nc(C)nc32)c1
EC50 [1]: 34.5 µM
EC90 [1]: 52.3 µM
CC50 at 72 h [2]: > 200 µM
Activity [3]: Non-toxic

O=C1OCCN1c1cccc(-n2cnc3c(Cl)ncnc32)c1
EC50 [1]: 33.7 µM
EC90 [1]: 47.5 µM
CC50 at 72 h [2]: > 200 µM
Activity [3]: Non-toxic

O=C1OCCN1c1cccc(-n2c(=O)[nH]c3c(Cl)ncnc32)c1
EC50 [1]: 8.9 µM
EC90 [1]: 15.3 µM
CC50 at 72 h [2]: > 200 µM
EC50 [4]: > 151 µM
EC50 [5]: > 151 µM
EC50 [6]: 86.9 µM
EC50 [7]: 24.1 µM
EC50 [8]: > 100 µM
Activity [3]: Non-toxic
Activity [10]: Non-toxic

Cc1nc(Cl)c2[nH]c(=O)n(-c3cccc(N4CCOC4=O)c3)c2n1
EC50 [1]: 25.4 µM
EC90 [1]: 33.5 µM
CC50 at 72 h [2]: > 200 µM
Activity [3]: Non-toxic

CCOc1ncnc2c1ncn2-c1cccc(NCCO)c1
EC50 [1]: > 200 µM
EC90 [1]: > 200 µM
CC50 at 72 h [2]: > 200 µM

Cc1nc(Cl)c2ncn(-c3cccc(C(C)(C)O)c3)c2n1
CC50 at 72 h [2]: > 100 µM
Activity [3]: Non-toxic

CC(=O)c1cccc(-n2cnc3c(Cl)ncnc32)c1
CC50 at 72 h [2]: > 100 µM
EC50 [4]: > 100 µM
EC50 [6]: 21.6 µM
EC50 [7]: 28.8 µM
EC50 [8]: > 100 µM
EC50 [9]: > 100 µM
Activity [3]: Non-toxic
Activity [10]: Non-toxic

CC(=O)c1cccc(-n2c(=O)[nH]c3c(Cl)nc(C)nc32)c1
CC50 at 72 h [2]: > 100 µM
Activity [3]: Non-toxic

Fc1cccc(F)c1[C@@H]1SCc2nc3cc(C(F)(F)F)ccc3n21
CC50 at 72 h [2]: > 100 µM
Activity [3]: Non-toxic

CC(C)S(=O)(=O)n1c(N)nc2ccc(/C(=N/O)c3ccccc3)cc21 [ENVIROXIME]
CC50 at 72 h [2]: > 100 µM
EC50 [9]: 1.3 µM
Activity [3]: Non-toxic
